The record followed here is ChEMBL document CHEMBL4321861, “An Underlying Mechanism of Dual Wnt Inhibition and AMPK Activation: Mitochondrial Uncouplers Masquerading as Wnt Inhibitors” (J Med Chem, 2019).

In general, IC50 refers to the concentration at which inhibition is half-maximal.

The structures appear in SMILES notation. Calls of active or inactive are those of the source. No cut-off for these calls is given here.

The test system of test [1] is HEK293. As to the kind of experiment: Inhibition of LiCl-activated Wnt signaling in HEK293 cells at […] by TOPFlash reporter gene assay. The test is classed as cell-based. The note with it: Homo sapiens. Summed up:
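Stable HEK293T line carrying Super 8xTOPFlash subcloned into pGL4.83 (hRlucP/Puro), selected with puromycin; Wnt signaling activated with 25 mM LiCl, compound added in DMSO (DMSO control); luciferase reporter readout. At least three independent repeats.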
A general note: Reporter assays use an easily measured gene product as a stand-in for the process of interest.

Test [2] deals with LS174T. Briefly: Inhibition of glucose metabolism in human LS174T cells assessed as reduction in ATP level at 10 mM by luminescence assay. Format: functional, cell-based.
Test [3] relates to LS174T. As to the kind of experiment: Inhibition of Wnt in human LS174T cells assessed as reduction in c-Myc expression at 1 uM by Western blot analysis. Format: cell-based. Summed up: (§1)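 Colorectal cancer cells (DLD-1, LS174T, SW620) treated with a compound dose series in DMSO. Lysates immunoblotted for Axin2, c-Myc and cyclin D1. At least three independent repeats.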
The subject of test [4] is LS174T. Briefly: Induction of mitochondrial dysfunction in human LS174T cells assessed as reduction in mitochondrial ATP production at 3 uM by Seahorse XF real-time assay. The note with it: Mitochondria. The method in brief:
(§2)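 About 3×10^4 cells seeded per well in XF96 plates. Next day medium switched to Seahorse XF medium with 25 mM glucose and 1 mM pyruvate. Compound given at 3 μM in DMSO; FCCP 1 μM as reference. Mitochondrial and glycolytic ATP production rates measured by XF Real-Time ATP Rate Assay.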

Test [5] has as its system HEK293. As to the kind of experiment: Inhibition of LiCl-activated Wnt signaling in HEK293 cells at 0.5 uM by TOPFlash reporter gene assay. Format: cell-based. To be noted: Homo sapiens. Summed up:
(§3)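 Stable HEK293T Super 8xTOPFlash reporter line (pGL4.83 backbone, puromycin-selected), stimulated with 25 mM LiCl to stabilize β-catenin. Treated with compound in DMSO or DMSO. Luciferase read in 96- or 24-well format. AMPK inhibitor compound C used at 5 μM where applied. At least three independent repeats.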

For test [6], the system named is LS174T. Briefly: Inhibition of Wnt in human LS174T cells assessed as reduction in cyclin-D1 expression at 1 uM by Western blot analysis. Format: cell-based. The method in brief: as §1
For orientation: Immunoblotting shows a protein as a band on a membrane.

In test [7] the test system is LS174T. As to the kind of experiment: Induction of mitochondrial membrane potential disruption in human LS174T cells at 3 uM measured after 2 hrs by TMRM staining based fluorescence microscopic analysis. The note with it: Mitochondria. Summed up:
(§4)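 Cells grown one day in 24-well plates: DLD-1 in DMEM + 10% serum, LS174T in RPMI1640 + 5% serum. Treated 2 h with compound in DMSO or DMSO, then stained with 100 nM TMRM for 15 min. Rinsed once with PBS and imaged by fluorescence microscopy at 568 nm.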

For test [8], the species on record is Homo sapiens. Briefly: Inhibition of Wnt in human DLD1 cells assessed as reduction in cyclin-D1 expression at 1 to 3 uM by Western blot analysis. Format: cell-based. The method in brief: as §1
For test [9], the species on record is Homo sapiens. As to the kind of experiment: Inhibition of Wnt in human SW620 cells assessed as reduction in Axin2 expression at 1 uM by Western blot analysis. The test is classed as cell-based. The method in brief: as §1
The test system of test [10] is LS174T. As to the kind of experiment: Induction of mitochondrial dysfunction in human LS174T cells assessed as increase in glycolytic ATP production at 3 uM by Seahorse XF real-time assay. To be noted: Mitochondria. Summed up: as §2
Test [11] has as its target T1, AMP-activated protein kinase, AMPK (Homo sapiens) (UniProt P54646+O43741+P54619+Q9UGJ0+Q9Y478+Q13131+Q9UGI9). As to the kind of experiment: Activation of AMPK in human LS174T cells assessed as increase in AMPK phosphorylation at T172 residue at 3 uM by Western blot analysis. Format: cell-based. The method in brief: (§5)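 Cells lysed in 50 mM HEPES, 100 mM NaCl, 2 mM EDTA, 1% glycerol, 50 mM NaF, 1 mM Na3VO4, 1% Triton X-100 with protease inhibitors. Western blot probed for total and phospho-AMPK and total and phospho-ACC, with actin loading control. Compounds given in DMSO. At least three independent repeats.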

Test [12] is filed under the species Homo sapiens. As to the kind of experiment: Inhibition of Wnt in human DLD1 cells assessed as reduction in c-Myc expression at 1 to 3 uM by Western blot analysis. The test is classed as cell-based. The method in brief:
as §1

The test system of test [13] is DLD-1. As to the kind of experiment: Cytotoxicity against human DLD1 cells assessed as reduction in cell viability by Vi-Cell XR cell viability analyzer-based assay. Format: functional. Summed up: (§6)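 Colon cancer cells plated at 3.5×10^4 per well in 12-well plates. LS174T were in EMEM + 10% FBS; DLD-1 were in DMEM + 10% FBS. After 24 h, compound in DMSO added (DMSO control). Cell number and viability counted on a Vi-Cell XR analyzer. Triplicate wells.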

Test [14] has as its system LS174T. Briefly: Cytotoxicity against human LS174T cells assessed as reduction in cell viability by Vi-Cell XR cell viability analyzer-based assay. The test is classed as functional. Summed up:
as §6

For test [15], the species on record is Homo sapiens. As to the kind of experiment: Inhibition of Wnt in human SW620 cells assessed as reduction in c-Myc expression at 1 uM by Western blot analysis. Format: cell-based. The method in brief:
as §1

For test [16], the species on record is Homo sapiens. Briefly: Inhibition of Wnt in human SW620 cells assessed as reduction in cyclin-D1 expression at 1 uM by Western blot analysis. Format: cell-based. The method in brief:
as §1

The test system of test [17] is LS174T. Briefly: Inhibition of Wnt in human LS174T cells assessed as reduction in Axin2 expression at 1 uM by Western blot analysis. Format: cell-based. The method in brief: as §1
The test system of test [18] is DLD-1. Briefly: Induction of mitochondrial dysfunction in human DLD1 cells assessed as increase in glycolytic ATP production at 3 uM by Seahorse XF real-time assay. The note with it: Mitochondria. Summed up: as §2
Test [19] relates to HEK293. Briefly: Inhibition of LiCl-activated Wnt signaling in HEK293 cells at 3 uM in presence of AMPK inhibitor compound C by TOPFlash reporter gene assay. Format: cell-based. To be noted: Homo sapiens. The method in brief: as §3
The test system of test [20] is HEK293. Briefly: Effect on FOP reporter expression in LiCl-induced HEK293T cells incubated for 24 hrs by luciferase reporter gene assay. Format: functional, cell-based. To be noted: Homo sapiens. The method in brief:
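HEK293T cells transiently transfected with Super 8x TOPFlash or 8x FOPFlash plus control Renilla reporter. Wnt signaling activated with LiCl or Wnt3A. Cells treated with DMSO or compound in DMSO. Luciferase activity read.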

Test [21] addresses T1, AMP-activated protein kinase, AMPK (Homo sapiens). Briefly: Activation of AMPK in human LS174T cells assessed as […] phosphorylation at S79 residue at 3 uM by Western blot analysis. The test is classed as cell-based. The method in brief: as §5
Test [22] has as its system DLD-1. As to the kind of experiment: Induction of mitochondrial dysfunction in human DLD1 cells assessed as reduction in mitochondrial ATP production at 3 uM by Seahorse XF real-time assay. The note with it: Mitochondria. The method in brief:
as §2

Test [23] deals with DLD-1. As to the kind of experiment: Induction of mitochondrial membrane potential disruption in human DLD1 cells at 3 uM measured after 2 hrs by TMRM staining based fluorescence microscopic analysis. The note with it: Mitochondria. The method in brief: as §4
Test [24] deals with LS174T. Briefly: Inhibition of LiCl-induced Wnt signaling in human LS174T cells assessed as reduction in beta-catenin accumulation. Format: cell-based.
In test [25] the test system is DLD-1. As to the kind of experiment: Uncoupling of mitochondrial oxidative phosphorylation in human DLD1 cells assessed as increase in oxygen consumption rate at 3 uM in presence of oligomycin A by seahorse XFe96 analyser based assay. To be noted: Mitochondria. The method in brief: (§7)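 DLD-1 cells, about 3×10^4 per XF96 well, in XF medium with 25 mM glucose and 1 mM pyruvate. Mito stress sequence: oligomycin A 1 μM, then test compound 3 μM in DMSO in place of FCCP (FCCP 1 μM as control), then rotenone/antimycin A 1 μM each. Oxygen consumption rate recorded.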

For test [26], the species on record is Homo sapiens. Briefly: Inhibition of Wnt in human DLD1 cells assessed as reduction in Axin2 expression at 1 to 3 uM by Western blot analysis. Format: cell-based. Summed up: as §1
Test [27] relates to DLD-1. Briefly: Uncoupling of mitochondrial oxidative phosphorylation in human DLD1 cells at 3 uM in presence of oligomycin A by seahorse XFe96 analyser based assay. The note with it: Mitochondria. Summed up:
as §7

With `OC[C@H]1OC(O)C[C@@H](O)[C@@H]1O` (some centres not stated), the inhibition result in the test on HEK293 [1] and with LS174T [2] was “Active” in each case.
`O=C(Nc1nnc(C(F)(F)F)s1)NC(CC(F)(F)F)(C(F)(F)F)C(F)(F)F`: the inhibition entry with LS174T [3], with LS174T [6], in the test filed under Homo sapiens [8], in the test filed under Homo sapiens [9], in the test filed under Homo sapiens [12] and in the test listed under Homo sapiens [15] was “Active” each time. The inhibition entry in the test listed under Homo sapiens [16], in the test on LS174T [17], with HEK293 [19], in the test on LS174T [24] and in the test filed under Homo sapiens [26] was “Active” throughout. Moreover, the outcome (in the test on LS174T [4]; with LS174T [7]; in the test on LS174T [10]; in test [11]; in the test on DLD-1 [18]; in test [21]) was Active. Moreover, the outcome in the test with DLD-1 [22], in the test on DLD-1 [23], in the test on DLD-1 [25] and in the test on DLD-1 [27] was Active. In addition, the inhibition result in the test on HEK293 [5] was “inactive”. Moreover, the values for the IC50 in the test with DLD-1 [13] and in the test with LS174T [14] were 0.96 µM and 0.8 µM, respectively. In the test on HEK293 [20], the result was inactive.
